Source: ChEMBL document CHEMBL5223168, “Using Imidazo[2,1-b][1,3,4]thiadiazol Skeleton to Design and Synthesize Novel MNK Inhibitors” (ACS Med Chem Lett, 2023)
Activity calls are given as the source filed them. The rule behind the calls is not given here.

Experiments:
MDA-MB-231 = experiment: Inhibition of colony formation in human MDA-MB-231 cells at 1 to 5 uM measured after 10 days by crystal violet staining based clonogenic assay; assay type: functional, cell-based; conditions: dose 1-5 µM, time 10.0 day
Procedure, shortened: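 Clonogenic assay over 10 days; cells treated with DMSO vehicle or compound at indicated concentrations, plates scanned and colonies quantified from three independent experiments.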

[1] = target: Eukaryotic translation initiation factor 4E (Homo sapiens) (UniProt P06730); experiment: Inhibition of eIF4E phosphorylation in human MDA-MB-231 cells at 5 uM and measured upto 96 hrs by Western blot analysis; assay type: cell-based
Sequence of Eukaryotic translation initiation factor 4E (Homo sapiens) (P06730 whole entry): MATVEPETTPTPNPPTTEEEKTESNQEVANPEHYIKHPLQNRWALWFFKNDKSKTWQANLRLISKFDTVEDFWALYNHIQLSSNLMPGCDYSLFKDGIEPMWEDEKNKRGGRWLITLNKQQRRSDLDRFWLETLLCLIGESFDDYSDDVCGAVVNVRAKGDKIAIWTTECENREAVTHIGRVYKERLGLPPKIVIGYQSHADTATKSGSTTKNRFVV
Procedure, shortened: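 Cells maintained with compound at 5 μM for up to 6 days for cell counts; eIF4E phosphorylation followed by immunoblot for up to 96 h.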

A549 [2] = experiment: Induction of cell cycle arrest in human A549 cells assessed as decrease in cyclin B1 level at 5 uM incubated for 24 hrs by Western blot analysis; assay type: functional, cell-based
Procedure, shortened: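 A549 and MDA-MB-231 cells treated 24 h with 5 μM; lysates resolved by SDS-PAGE and immunoblotted for cyclin B1, cyclin D3 and MMP-3.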

A549 [3] = experiment: Induction of cell cycle arrest in human A549 cells assessed as accumulation of cells at G2/M phase at 5 uM incubated for 20 hrs by propidium iodide staining based flow cytometry (Rvb=15.5%); assay type: functional
[4] = Clearance in mouse at 25 mg/kg, iv and measured upto 24 hrs; assay type: ADME, organism-based; conditions: in vivo
A549 [5] = experiment: Antitumor activity against human A549 cells xenografted in BALB/C nude mouse assessed as reduction in tumor volume at 75 to 150 mg/kg, po QD for 14 days; assay type: functional, organism-based; conditions: dose 75-150 mg/kg, time 14.0 day
Procedure, shortened: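 A549 xenografts in nude mice; compound given orally once daily at 75 or 150 mg/kg for 14 days, irinotecan reference at 3 mg/kg; tumor growth tracked as T/C ratio (relative tumor proliferation rate); body weight monitored.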

[6] = tested on: MAP kinase-interacting kinase MNK1/2 (Homo sapiens); experiment: Inhibition of MNK in human A549 cells assessed as reduction in MCP-1 level at 1 to 10 uM incubated for 48 hrs by ELISA; conditions: dose 1-10 µM
[7] = tested on: MAP kinase-interacting kinase MNK1/2 (Homo sapiens); experiment: Inhibition of MNK in human PC-3 cells assessed as inhibition of eIF4E phosphorylation at 3 uM incubated for 2 hrs by Western blot analysis
MV4-11 = experiment: Induction of cell cycle arrest in human MV4-11 cells assessed as decrease in cyclin B1 level at 3 uM incubated for 24 hrs by Western blot analysis

CN1CCN(C(=O)c2ccc(-c3nn4c(-c5ccc(C#N)cc5)cnc4s3)cc2)CC1
inhibition (MDA-MB-231): Dose-Dependent Effect
inhibition [1]: Active
Activity (A549 [2]): Active
Activity (A549 [3]): 3.3%
clearance [4]: 5.13 mL/min/kg
Activity (A549 [5]): Dose-Dependent Effect
inhibition [6]: Active
inhibition [7]: Active
Activity (MV4-11): Active
